Measurements taken from ChEMBL document CHEMBL1149264, “Discovery of novel phenolic antioxidants as inhibitors of vascular cell adhesion molecule-1 expression for use in chronic inflammatory diseases” (J Med Chem, 2004).
Active and inactive are the calls of the source. The rule behind the calls is not given here.

Key:
[1] = Inhibition of TNF-alpha-stimulated VCAM1 expression in endothelial cells; assay type: functional, cell-based; conditions: Homo sapiens, Endothelial cell
[2] = Inhibition of LPS-induced TNFalpha secretion in human PBMN cells by ELISA; assay type: functional, cell-based
Method in brief: (§1)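 Fresh cryopreserved human PBMCs at 1 million cells/mL in lymphocyte growth media-3 were pretreated with compound for 1 h, then stimulated with LPS 1 μg/mL for a further 2 h with compound present. Secreted TNF-α, IL-6 and IL-1β in conditioned media measured by human ELISA, in duplicate (mean ± SD). Experiments repeated at least three times.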

[3] = Inhibition of LPS-induced IL6 secretion in human PBMN cells by ELISA; assay type: functional, cell-based; method in brief: as §1
Mus musculus [4] = assay: Inhibition of mBSA-induced paw-swelling in DTH BALB/c mouse model at 50 mg/kg, sc; assay type: functional; conditions: route subcutaneous
Method in brief: (§2)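 Male BALB/c mice (20-25 g) sensitized on day 0 with intradermal abdominal mBSA (5 mg/mL)/Freund's complete adjuvant 1:1 emulsion. On day 7 challenged with mBSA in the right hind footpad, saline in the left. Compound given s.c. 24 h and 2 h before challenge; cyclosporin A 20 mg/kg as reference. Feet weighed 24 h post-challenge; swelling inhibition relative to vehicle group (100%). ANOVA with Fisher's PLSD.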

[5] = Inhibition of LPS-induced IL1-beta secretion in human PBMN cells by ELISA; assay type: functional, cell-based; method in brief: as §1
Mus musculus [6] = assay: Inhibition of mBSA-induced paw-swelling in DTH BALB/c mouse model at 25 mg/kg, sc; assay type: functional; conditions: route subcutaneous; method in brief: as §2
Syrian golden hamster [7] = assay: Effect on HDL level in hypercholesterolemic golden Syrian hamster; assay type: functional, Mesocricetus auratus; design: unit not given here
Method in brief: (§3)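 Male golden Syrian hamsters (110-120 g), housed singly, given compound mixed into powdered chow at 150 mg/kg/d for two weeks. After an overnight fast and ketamine/xylazine i.p. anesthesia, blood was taken by cardiac puncture or abdominal aorta. Plasma was fractionated by FPLC and lipoprotein cholesterol measured enzymatically. Dunnett's test against controls.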

Syrian golden hamster [8] = assay: Effect on LDL level in hypercholesterolemic golden Syrian hamster; assay type: functional, Mesocricetus auratus; design: unit not given here; method in brief: as §3
[9] = biological target: T1, Polyunsaturated fatty acid lipoxygenase ALOX15 (Homo sapiens, UniProt P16050); assay: Inhibition of 15-lipoxygenase by LMB assay
T1 sequence (P16050 whole entry): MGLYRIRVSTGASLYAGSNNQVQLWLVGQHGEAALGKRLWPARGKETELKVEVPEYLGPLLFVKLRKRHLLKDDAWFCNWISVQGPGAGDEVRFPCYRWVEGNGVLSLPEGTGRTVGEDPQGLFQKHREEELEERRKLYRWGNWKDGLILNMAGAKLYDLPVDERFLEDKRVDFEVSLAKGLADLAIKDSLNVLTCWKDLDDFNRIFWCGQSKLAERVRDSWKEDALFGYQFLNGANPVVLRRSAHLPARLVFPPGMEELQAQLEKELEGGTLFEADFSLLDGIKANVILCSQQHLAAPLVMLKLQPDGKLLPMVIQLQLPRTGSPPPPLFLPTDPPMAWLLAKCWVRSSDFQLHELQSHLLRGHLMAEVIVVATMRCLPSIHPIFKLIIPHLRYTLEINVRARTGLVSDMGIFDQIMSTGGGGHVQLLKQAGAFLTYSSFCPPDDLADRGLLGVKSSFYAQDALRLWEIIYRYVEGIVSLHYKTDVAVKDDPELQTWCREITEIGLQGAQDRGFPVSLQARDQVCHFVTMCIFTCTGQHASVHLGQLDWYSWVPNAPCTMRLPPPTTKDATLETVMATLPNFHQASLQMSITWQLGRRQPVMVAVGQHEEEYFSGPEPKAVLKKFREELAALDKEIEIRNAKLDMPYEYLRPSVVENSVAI

PBMN = assay: Inhibition of LPS-induced IL1-beta secretion in human PBMN cells at 10 uM by ELISA; assay type: functional, cell-based; method in brief: as §1
Rattus norvegicus [10] = organism: Rattus norvegicus; assay: Inhibition of artheriosclerosis in allograft recipient rat; assay type: functional, organism-based
Rattus norvegicus [11] = assay: Inhibition of paw edema in collagen 2-sensitized orally dosed rat model; assay type: functional, organism-based

Compound: CC(C)(Sc1cc(C(C)(C)C)c(O)c(C(C)(C)C)c1)Sc1ccc(C(C)(C)C)c(OCC(=O)NC(CO)CO)c1C(C)(C)C
- IC50 [1]: 6 µM

Compound: CC(C)(Sc1cc(C(C)(C)C)c(O)c(C(C)(C)C)c1)Sc1ccc(C(C)(C)C)c(OC[C@@H](O)[C@H](O)CO)c1C(C)(C)C
- IC50 [2]: 3.3 µM
- IC50 [3]: 1.2 µM
- inhibition in vivo at 50 mg/kg (Mus musculus [4]): 58%
- IC50 [5]: 8 µM
- inhibition in vivo at 25 mg/kg (Mus musculus [6]): 29%
- IC50 [1]: 1 µM

Compound: CC(=O)OC(CO)COc1c(C(C)(C)C)ccc(SC(C)(C)Sc2cc(C(C)(C)C)c(O)c(C(C)(C)C)c2)c1C(C)(C)C (centres undefined)
- IC50 [1]: 33 µM

Compound: CC(C)(Sc1cc(C(C)(C)C)c(O)c(C(C)(C)C)c1)Sc1ccc(C(C)(C)C)c(OC[C@@H](O)[C@@H](O)[C@@H](O)CO)c1C(C)(C)C
- Activity (Syrian golden hamster [7]): 119
- IC50 [1]: 13 µM
- Activity (Syrian golden hamster [8]): 338

Compound: CC(C)(Sc1cc(C(C)(C)C)c(O)c(C(C)(C)C)c1)Sc1ccc(C(C)(C)C)c(OCC(=O)NCC(=O)O)c1C(C)(C)C
- IC50 [1]: 6 µM

Compound: CC(C)(Sc1cc(C(C)(C)C)c(O)c(C(C)(C)C)c1)Sc1ccc(C(C)(C)C)c(OC/C(N)=N/O)c1C(C)(C)C
- IC50 [1]: 26 µM

Compound: CC(C)(Sc1cc(C(C)(C)C)c(O)c(C(C)(C)C)c1)Sc1ccc(C(C)(C)C)c(OC[C@H]2OC(O)[C@H](O)[C@@H](O)[C@@H]2O)c1C(C)(C)C (some centres undefined)
- IC50 [2]: 1.9 µM
- Activity (Syrian golden hamster [7]): 63
- IC50 [9]: 10 µM
- Activity (PBMN): Active
- IC50 [3]: 1.6 µM
- inhibition in vivo at 50 mg/kg (Mus musculus [4]): 58%
- inhibition in vivo at 25 mg/kg (Mus musculus [6]): 29%
- IC50 [1]: 10 µM
- Activity (Syrian golden hamster [8]): 9

Compound: CC(=O)O[C@@H]1O[C@H](COc2c(C(C)(C)C)ccc(SC(C)(C)Sc3cc(C(C)(C)C)c(O)c(C(C)(C)C)c3)c2C(C)(C)C)[C@@H](OC(C)=O)[C@H](OC(C)=O)[C@H]1OC(C)=O
- IC50 [1]: > 50 µM

Compound: CC(C)(Sc1cc(C(C)(C)C)c(O)c(C(C)(C)C)c1)Sc1ccc(C(C)(C)C)c(OCC(O)CO)c1C(C)(C)C (centres undefined)
- IC50 [1]: 30 µM

Compound: CC(C)(Sc1cc(C(C)(C)C)c(OCC(=O)O)c(C(C)(C)C)c1)Sc1ccc(C(C)(C)C)c(OCC(=O)O)c1C(C)(C)C
- IC50 [2]: > 10 µM
- IC50 [9]: > 125 µM
- IC50 [3]: > 10 µM
- IC50 [5]: > 10 µM
- IC50 [1]: > 50 µM

Compound: CC(C)(Sc1cc(C(C)(C)C)c(O)c(C(C)(C)C)c1)Sc1cc(C(C)(C)C)c(OC(=O)CCC(=O)O)c(C(C)(C)C)c1 [SUCCINOBUCOL]
- IC50 [1]: 6 µM

Compound: CC(C)(Sc1cc(C(C)(C)C)c(O)c(C(C)(C)C)c1)Sc1ccc(C(C)(C)C)c(OC[C@H]2OC(O)[C@H](O)[C@@H]2O)c1C(C)(C)C (some centres undefined)
- IC50 [1]: 8 µM

Compound: CC(C)(Sc1cc(C(C)(C)C)c(O)c(C(C)(C)C)c1)Sc1cc(C(C)(C)C)c(OCCCC(=O)O)c(C(C)(C)C)c1 [ELSIBUCOL]
- Activity (Rattus norvegicus [10]): Active
- IC50 [1]: 11 µM

Compound: CC(C)(Sc1cc(C(C)(C)C)c(O)c(C(C)(C)C)c1)Sc1cc(C(C)(C)C)c(O)c(C(C)(C)C)c1 [PROBUCOL]
- IC50 [2]: > 40 µM
- IC50 [3]: > 40 µM
- IC50 [5]: > 40 µM

Compound: CC(C)(Sc1cc(C(C)(C)C)c(O)c(C(C)(C)C)c1)Sc1ccc(C(C)(C)C)c(OCCC(=O)O)c1C(C)(C)C
- IC50 [1]: 7 µM

Compound: CC(C)(Sc1cc(C(C)(C)C)c(O)c(C(C)(C)C)c1)Sc1ccc(C(C)(C)C)c(OC[C@H](O)[C@@H](O)CO)c1C(C)(C)C
- IC50 [2]: 4 µM
- IC50 [3]: 1.7 µM
- inhibition in vivo at 50 mg/kg (Mus musculus [4]): 58%
- IC50 [5]: 7.7 µM
- inhibition in vivo at 25 mg/kg (Mus musculus [6]): 29%
- IC50 [1]: 6 µM

Compound: CC(C)(Sc1cc(C(C)(C)C)c(O)c(C(C)(C)C)c1)Sc1ccc(C(C)(C)C)c(OCC(O)CNCC(=O)O)c1C(C)(C)C (centres undefined)
- Activity (Syrian golden hamster [7]): 146
- IC50 [1]: 16 µM
- Activity (Syrian golden hamster [8]): 190

Compound: CC(C)(Sc1cc(C(C)(C)C)c(O)c(C(C)(C)C)c1)Sc1ccc(C(C)(C)C)c(OC[C@@H](O)[C@@H](O)[C@@H](O)C(=O)O)c1C(C)(C)C
- Activity (Syrian golden hamster [7]): 173
- IC50 [1]: 35 µM
- Activity (Syrian golden hamster [8]): 175

Compound: CC(C)(Sc1cc(C(C)(C)C)c(O)c(C(C)(C)C)c1)Sc1ccc(C(C)(C)C)c(OCCCCO)c1C(C)(C)C
- IC50 [1]: 125 µM

Compound: CC(C)(Sc1cc(C(C)(C)C)c(O)c(C(C)(C)C)c1)Sc1ccc(C(C)(C)C)c(OCC(=O)N[C@@H](CCC(=O)O)C(=O)O)c1C(C)(C)C
- IC50 [1]: 75 µM

Compound: CC(C)(Sc1cc(C(C)(C)C)c(O)c(C(C)(C)C)c1)Sc1ccc(C(C)(C)C)c(OCCCCC(=O)O)c1C(C)(C)C
- IC50 [1]: 23 µM

Compound: CN(CC(=O)O)C(=O)COc1c(C(C)(C)C)ccc(SC(C)(C)Sc2cc(C(C)(C)C)c(O)c(C(C)(C)C)c2)c1C(C)(C)C
- IC50 [1]: 7 µM

Compound: CC(C)(Sc1cc(C(C)(C)C)c(O)c(C(C)(C)C)c1)Sc1ccc(C(C)(C)C)c(OC[C@H]2OC(=O)[C@H](O)[C@@H]2O)c1C(C)(C)C
- IC50 [1]: 13 µM

Compound: C=CC(=O)OCCCCOc1c(C(C)(C)C)ccc(SC(C)(C)Sc2cc(C(C)(C)C)c(O)c(C(C)(C)C)c2)c1C(C)(C)C
- IC50 [1]: 75 µM

Compound: CC(C)(Sc1cc(C(C)(C)C)c(O)c(C(C)(C)C)c1)Sc1ccc(C(C)(C)C)c(OCC(=O)NCCC(=O)O)c1C(C)(C)C
- IC50 [1]: 6 µM

Compound: CC(C)(Sc1cc(C(C)(C)C)c(O)c(C(C)(C)C)c1)Sc1ccc(C(C)(C)C)c(O/C=C/C(=O)O)c1C(C)(C)C
- IC50 [1]: 30 µM

Compound: CC(C)(Sc1cc(C(C)(C)C)c(O)c(C(C)(C)C)c1)Sc1ccc(C(C)(C)C)c(O/C=C/CO)c1C(C)(C)C
- IC50 [1]: 55 µM

Compound: CCOCC(O)COc1c(C(C)(C)C)ccc(SC(C)(C)Sc2cc(C(C)(C)C)c(O)c(C(C)(C)C)c2)c1C(C)(C)C (centres undefined)
- IC50 [1]: > 50 µM

Compound: CC(C)(Sc1cc(C(C)(C)C)c(O)c(C(C)(C)C)c1)Sc1ccc(C(C)(C)C)c(OC[C@@H](O)[C@@H](O)[C@H](O)[C@@H](O)CO)c1C(C)(C)C
- IC50 [2]: 1.8 µM
- Activity (Syrian golden hamster [7]): 94
- IC50 [9]: 12 µM
- IC50 [3]: 1 µM
- inhibition in vivo at 50 mg/kg (Mus musculus [4]): 58%
- IC50 [5]: 2.2 µM
- inhibition in vivo at 25 mg/kg (Mus musculus [6]): 29%
- IC50 [1]: 15 µM
- Activity (Syrian golden hamster [8]): 30

Compound: CC(C)(Sc1cc(C(C)(C)C)c(O)c(C(C)(C)C)c1)Sc1cc(C(C)(C)C)c(OCC(=O)O)c(C(C)(C)C)c1 [CAMOBUCOL]
- Activity (Syrian golden hamster [7]): 86
- Activity (Rattus norvegicus [11]): Dose-dependent effect
- IC50 [1]: 10 µM
- Activity (Syrian golden hamster [8]): 18

Compound: CC(=O)OCC(O)COc1c(C(C)(C)C)ccc(SC(C)(C)Sc2cc(C(C)(C)C)c(O)c(C(C)(C)C)c2)c1C(C)(C)C (centres undefined)
- IC50 [1]: 41 µM

Compound: CC(C)(Sc1cc(C(C)(C)C)c(O)c(C(C)(C)C)c1)Sc1ccc(C(C)(C)C)c(OCC(CO)CO)c1C(C)(C)C
- IC50 [1]: 13 µM
